In test [1] the target is T1, 5-hydroxytryptamine receptor 7 (Homo sapiens, UniProt P34969). Nature of the test: Antagonist activity at human 5-HT7 expressed in HEK-293 cells assessed as inhibition in serotonin-induced increase in cAMP level after 45 mins by HTRF assay. Type of test: functional, cell-based, HEK293. An outline of the steps: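 From the concentration–response curve, maximal inhibition (Imax) and IC50 were read, and the dissociation constant KB was calculated.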
A general note: Cyclic AMP is a second messenger, typically raised through Gs and lowered through Gi signalling.

The target of test [2] is T1, 5-hydroxytryptamine receptor 7. Nature of the test: Displacement of [3H]LSD from human 5-HT7 expressed in HEK-293 cells after 120 mins by scintillation spectrometry. Type of test: cell-based, HEK293. An outline of the steps:
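Competition binding on membranes of CHO-K1 or HEK-293 cells transfected with human 5-HT7 receptor, radioligand [3H]LSD; 5-CT as reference. Two to four experiments, each in triplicate; Ki reported as mean.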
(Loss of bound radioactivity is the signal in a displacement assay; it reports binding, not function.)

Test [3] deals with T2, 5-hydroxytryptamine receptor 1A (Homo sapiens, UniProt P08908).
T2 sequence (P08908 whole entry): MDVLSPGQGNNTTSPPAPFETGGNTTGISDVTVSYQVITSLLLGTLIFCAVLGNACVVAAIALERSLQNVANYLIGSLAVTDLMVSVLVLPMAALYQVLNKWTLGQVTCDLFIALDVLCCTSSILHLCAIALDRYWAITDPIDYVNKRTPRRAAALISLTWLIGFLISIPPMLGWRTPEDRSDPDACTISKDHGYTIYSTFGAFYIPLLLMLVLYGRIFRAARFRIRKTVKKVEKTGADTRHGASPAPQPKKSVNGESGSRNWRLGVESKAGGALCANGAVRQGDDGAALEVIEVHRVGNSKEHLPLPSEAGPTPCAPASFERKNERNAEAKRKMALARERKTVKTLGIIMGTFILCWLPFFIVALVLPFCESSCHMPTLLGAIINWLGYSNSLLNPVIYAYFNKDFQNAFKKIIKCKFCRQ
Nature of the test: Displacement of [3H]-8-OH-DPAT from human 5-HT1A expressed in CHO-K1 cells after 120 mins by scintillation spectrometry. It is filed as cell-based. The procedure, abridged:
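Competitive radioligand binding on membranes from transfected cells expressing human 5-HT1A receptor, with [3H]-8-OH-DPAT as the radioligand. Affinity is given as Ki, the mean of two to four experiments, each run in triplicate.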

For test [4], the target named is Sodium-dependent serotonin transporter (Homo sapiens) (UniProt P31645). Nature of the test: Displacement of [3H]imipramine from 5-HT transporter (unknown origin) at 1 uM after 60 mins. An outline of the steps: (§1)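 Single test concentration of 1 μM; percent displacement of the respective radioligand binding at each target.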
Sodium-dependent serotonin transporter (Homo sapiens), sequence (P31645 whole entry, looked up): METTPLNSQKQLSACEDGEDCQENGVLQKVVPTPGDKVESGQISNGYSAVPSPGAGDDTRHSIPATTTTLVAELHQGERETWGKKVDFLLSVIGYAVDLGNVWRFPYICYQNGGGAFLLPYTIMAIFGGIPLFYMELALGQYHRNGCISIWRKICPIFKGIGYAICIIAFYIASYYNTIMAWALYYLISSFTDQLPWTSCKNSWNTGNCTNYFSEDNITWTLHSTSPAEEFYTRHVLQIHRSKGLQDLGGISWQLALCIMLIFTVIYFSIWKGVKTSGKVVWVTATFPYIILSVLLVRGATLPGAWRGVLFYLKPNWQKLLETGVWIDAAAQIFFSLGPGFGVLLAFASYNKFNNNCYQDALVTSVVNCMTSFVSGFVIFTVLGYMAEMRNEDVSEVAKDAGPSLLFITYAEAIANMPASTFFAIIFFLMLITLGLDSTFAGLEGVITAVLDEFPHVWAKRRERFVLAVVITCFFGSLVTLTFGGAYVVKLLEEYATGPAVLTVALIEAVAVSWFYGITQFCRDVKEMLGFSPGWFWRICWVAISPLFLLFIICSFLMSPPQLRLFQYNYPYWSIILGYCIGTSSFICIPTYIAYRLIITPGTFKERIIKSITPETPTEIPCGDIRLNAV
Test [5] has as its target T1, 5-hydroxytryptamine receptor 7. The test can be described thus: Agonist activity at human 5-HT7 expressed in HEK-293 cells assessed as increase in cAMP level after 45 mins by HTRF assay. Type of test: functional, cell-based, HEK293.
The subject of test [6] is Mus musculus. Nature of the test: Antidepressant activity in C57BL/6J mouse assessed as decrease in the immobility at 1 mg/kg, ip administered as single dose measured for last 4 mins of test by tail suspension method relative to vehicle-treated control. It is filed as functional, organism-based. The arrangement: dose 1 mg/kg.
Test [7] has as its target 5-hydroxytryptamine receptor 2A (Homo sapiens) (UniProt P28223). Nature of the test: Displacement of [3H]ketanserin from 5-HT2A (unknown origin) at 1 uM after 60 mins. The procedure, abridged:
as §1

The test system of test [8] is Mus musculus. The test can be described thus: Effect on core body temperature in C57BL/6J mouse at 0.3 to 1 mg/kg, ip administered as single dose. It is filed as functional, organism-based. The procedure, abridged:
(§2)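 C57BL/6J mice (male and female, 8−12 weeks), single ip doses in 0.9% saline vehicle, start 9:00 h. Rectal probe core temperature taken at baseline just before injection, at 15 and 30 min, then every 30 min to 2 h. For antagonism, test drug given 30 min before 8-OH-DPAT (0.3 mg/kg ip).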

Test [9] deals with Melatonin receptor (Homo sapiens) (UniProt P48039+P49286). The test can be described thus: Displacement of [125I]-2-iodomelatonin from MT1 (unknown origin) at 1 uM after 60 mins. It is filed as protein assay. An outline of the steps:
as §1

For test [10], the system named is Mus musculus. The test can be described thus: Antidepressant activity in C57BL/6J mouse assessed as decrease in the immobility at 10 mg/kg, ip administered as single dose measured for last 4 mins of test by tail suspension method relative to vehicle-treated control. Type of test: functional, organism-based. On the set-up: dose 10 mg/kg.
In test [11] the test system is Mus musculus. The test can be described thus: Inhibition of 8-OH-DPAT-induced hypothermia in C57BL/6J mouse assessed as reduction in core body temperature at 1 mg/kg, ip administered 30 mins prior challenge as single dose. It is filed as functional, organism-based. The arrangement: dose 1 mg/kg. An outline of the steps: as §2
In test [12] the test system is Mus musculus. Nature of the test: Antidepressant activity in C57BL/6J mouse assessed as decrease in the immobility at 1 mg/kg, ip administered as single dose measured for last 4 mins of test by forced swim test relative to vehicle-treated control. It is filed as functional, organism-based. On the set-up: dose 1 mg/kg. An outline of the steps:
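Male and female C57BL/6J mice, 8−12 weeks, group housed; single ip injection, 0.9% saline vehicle; start 9:00 h. Mouse placed 6 min in clear cylinder (16 cm diameter, 25 cm high) holding 10 cm of 25 °C water, replaced between animals; trained observer scored immobility (no movement beyond keeping head above surface) over last 4 min. N = 7−9/group; Student's two-tailed unpaired t test.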

Test [13] deals with T3, Corticotropin-releasing factor receptor 1 (Homo sapiens) (UniProt P34998).
T3 sequence (whole entry): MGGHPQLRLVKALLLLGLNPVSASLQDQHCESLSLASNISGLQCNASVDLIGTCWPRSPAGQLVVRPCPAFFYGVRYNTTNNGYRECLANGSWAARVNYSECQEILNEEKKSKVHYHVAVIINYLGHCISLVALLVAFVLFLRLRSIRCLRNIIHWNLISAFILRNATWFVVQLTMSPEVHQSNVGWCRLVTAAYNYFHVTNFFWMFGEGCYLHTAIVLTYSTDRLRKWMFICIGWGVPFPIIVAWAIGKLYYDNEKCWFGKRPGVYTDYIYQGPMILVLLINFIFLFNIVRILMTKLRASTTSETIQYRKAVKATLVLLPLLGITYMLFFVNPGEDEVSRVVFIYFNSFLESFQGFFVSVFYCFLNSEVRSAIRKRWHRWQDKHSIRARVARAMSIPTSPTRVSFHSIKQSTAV
The test can be described thus: Displacement of [125I]sauvagine from CRF1 (unknown origin) at 1 uM after 120 mins. The procedure, abridged:
as §1

Structures are written as SMILES. Activity calls are given as the source filed them. The calls are words filed in the database; no cut-off is given here.

T1 sequence (P34969 whole entry): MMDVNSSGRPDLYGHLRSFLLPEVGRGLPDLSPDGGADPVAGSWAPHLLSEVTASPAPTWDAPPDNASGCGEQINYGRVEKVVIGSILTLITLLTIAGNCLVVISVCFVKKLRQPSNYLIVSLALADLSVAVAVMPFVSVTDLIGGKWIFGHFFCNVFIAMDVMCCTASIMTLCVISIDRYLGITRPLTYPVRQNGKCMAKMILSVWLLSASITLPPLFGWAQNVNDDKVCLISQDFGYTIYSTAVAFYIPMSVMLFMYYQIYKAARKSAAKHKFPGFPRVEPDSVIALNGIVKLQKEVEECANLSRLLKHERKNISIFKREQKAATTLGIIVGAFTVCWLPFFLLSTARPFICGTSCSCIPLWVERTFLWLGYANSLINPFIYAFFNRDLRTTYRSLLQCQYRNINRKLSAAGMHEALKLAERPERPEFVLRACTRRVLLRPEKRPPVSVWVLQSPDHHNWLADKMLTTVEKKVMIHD
5-hydroxytryptamine receptor 2A (Homo sapiens), sequence (P28223 whole entry): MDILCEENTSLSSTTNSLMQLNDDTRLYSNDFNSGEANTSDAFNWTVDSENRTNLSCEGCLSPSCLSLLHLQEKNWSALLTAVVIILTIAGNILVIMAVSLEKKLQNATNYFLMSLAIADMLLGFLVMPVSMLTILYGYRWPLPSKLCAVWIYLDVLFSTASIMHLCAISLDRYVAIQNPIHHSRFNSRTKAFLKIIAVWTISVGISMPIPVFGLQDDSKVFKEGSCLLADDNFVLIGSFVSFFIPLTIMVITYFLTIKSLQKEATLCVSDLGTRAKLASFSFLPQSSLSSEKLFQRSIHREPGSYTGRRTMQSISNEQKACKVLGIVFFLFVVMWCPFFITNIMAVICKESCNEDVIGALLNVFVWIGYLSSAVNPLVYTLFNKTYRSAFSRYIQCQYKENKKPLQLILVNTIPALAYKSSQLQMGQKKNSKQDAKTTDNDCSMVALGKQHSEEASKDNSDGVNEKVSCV

Regarding `CN1C[C@@H](NS(=O)(=O)N(C)C)C[C@@H]2c3cccc4c3c(cn4C)C[C@H]21` [MESULERGINE], the IC50 in [1] turned out to be 290 nM.
Regarding `O=C1Cc2ccccc2N1CCCCCCCN1CCc2ccccc2C1`, the Ki in test [2] was 36 nM; in test [3], more than 1000 nM.
For the compound `O=C1Cc2ccccc2N1CCCCN1CC[C@H]2CCCC[C@@H]2C1` (racemic), the Ki in [2] was 29 nM; in test [3] it was 470 nM.
With `O=C1Cc2ccccc2N1CCCCCCCN1CC[C@H]2CCCC[C@@H]2C1` (racemic), the Ki is 62 nM in [2] and more than 1000 nM in test [3].
On the same counts, the results for `O=C1Cc2ccccc2N1CCCCCN1CC[C@H]2CCCC[C@@H]2C1` (racemic) are 41 nM and 491 nM.
For `O=C1Cc2ccccc2N1CC/C=C/CCN1CCc2ccccc2C1`, the inhibition was 14% in test [4], 15% in test [7], -4% in test [9] and -10% in test [13]. Also, the EC50 in test [5] was found to be 230 nM. Besides, the Ki is 0.7 nM in [2] and more than 1000 nM in test [3]. Besides, the outcome with Mus musculus [6] and in the test with Mus musculus [12] was Active. The outcome in the test on Mus musculus [8] and with Mus musculus [10] was inactive. The IC50 in [1] amounted to 2200 nM. Also, in the test on Mus musculus [11], the inhibition entry is “Active”.
On to `O=C1Cc2ccccc2N1CC/C=C/CCN1CC[C@H]2CCCC[C@@H]2C1` (racemic), for which, in [5], the EC50 came out at 60 nM. Moreover, the Ki in [2] was 2.7 nM; in [3] it was more than 1000 nM. In addition, in test [1], the IC50 was determined as 2300 nM.
Consider `O=C1Cc2ccccc2N1CCCCCCN1CCc2ccccc2C1`, for which the Ki in test [2] stood at 24 nM; in [3], 576 nM.
On the same counts, the results for `O=C1Cc2ccccc2N1CCCCCN1CCc2ccccc2C1` are 28 nM and 523 nM.

Broadly, the IC50 is the concentration that gives 50% inhibition. Broadly, the Ki is a dissociation constant, usually derived from enzyme kinetics or from competition with a known ligand. Broadly, the inhibition is the drop in the measured response relative to a control, in per cent. By EC50 is commonly meant the midpoint of the concentration-response curve.

For the origin of these results see ChEMBL document CHEMBL3351619 (J Med Chem, 2014).
